Pf Dd2 growth: P. falciparum Dd2 growth inhibition | SYBR Green, 72 h; active compounds read low | activity change, % at 10 µM | 94,000 compounds, 2.3% hits; in the data active means activity change below about -80%
IDH1 mut inh: inhibitors of human IDH1 R132H. O75874. IDH1 R132H reductase, diaphorase/resazurin fluorescence, 60 min. inhibition, % at 10 µM. 70,000 compounds, 0.18% hits; in the data active means inhibition above about 34%;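 further: 0% = DMSO and 100% = no enzyme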
Target sequence (O75874 whole entry R132H): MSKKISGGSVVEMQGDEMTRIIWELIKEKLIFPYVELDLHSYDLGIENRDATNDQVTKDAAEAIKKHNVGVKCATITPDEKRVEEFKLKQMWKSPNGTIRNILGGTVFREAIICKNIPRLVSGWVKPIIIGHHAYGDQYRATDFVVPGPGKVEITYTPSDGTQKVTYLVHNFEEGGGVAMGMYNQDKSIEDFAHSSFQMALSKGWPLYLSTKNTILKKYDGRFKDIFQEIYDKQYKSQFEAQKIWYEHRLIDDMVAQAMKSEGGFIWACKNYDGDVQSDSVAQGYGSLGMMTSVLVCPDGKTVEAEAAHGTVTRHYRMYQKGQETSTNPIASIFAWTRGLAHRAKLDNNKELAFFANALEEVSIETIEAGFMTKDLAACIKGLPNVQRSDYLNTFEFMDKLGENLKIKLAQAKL
KDM4C inh: inhibitors of human demethylase GASC-1 KDM4C | inhibition, % at 12.5 µM | Q9H3R0 | 96,000 compounds, 0.15% hits | GST-KDM4C 2-372, H3K9me3 peptide, LANCE TR-FRET;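 active means mean replicate inhibition above about 25%, with at least 55% of replicates also reaching it, limit read from the data, passing the limit was not always enough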
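Test system – GST-tagged GASC-1 (JMJD2C) catalytic fragment, aa 2-372 · Medium – HEPES buffer, pH 7.5, plus ascorbate · Reagent – H3K9me3 peptide with Fe(II)/2OG · Compound – one test concentration per compound · Timing – 30 min reaction, 60 min detection, RT · Technique – TR-FRET with Eu antibody and ULight streptavidin, EDTA stop · Read-out basis – inhibition from TR-FRET ratio decrease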
* = called active by the depositor; / = not tested or not shown; ! = repeats disagree. This is one part of a sample in which hits are shown more often than they occur.

SMILES | Pf Dd2 growth | IDH1 mut inh | KDM4C inh
Cc1noc(C)c1S(=O)(=O)N(C)C[C@@H]1OCCCC[C@@H](C)Oc2ccc(NC(=O)Nc3ccccc3)cc2C(=O)N([C@H](C)CO)C[C@H]1C | -82.8* | 1.9 | -0.5
C[C@@H]1CN([C@@H](C)CO)C(=O)c2cccc(NC(=O)C3CC3)c2O[C@@H]1CN(C)C(=O)Nc1ccc(C(F)(F)F)cc1 | -88.7* | / | -0.7
Cc1noc(C)c1NC(=O)Nc1ccc2c(c1)C(=O)N([C@H](C)CO)C[C@@H](C)[C@@H](CN(C)C(=O)Nc1ccc(C(F)(F)F)cc1)OCCCC[C@@H](C)O2 | -87.2* | / | -1.6
COc1ccc(S(=O)(=O)Nc2ccc3c(c2)C(=O)N([C@@H](C)CO)C[C@@H](C)[C@@H](CN(C)C(=O)Nc2cccc4ccccc24)OCCCC[C@@H](C)O3)cc1 | -28.6 | -3.0 | 1.9
CCN(CC(=O)Nc1ccc(OC)cc1)S(=O)(=O)c1ccc(C)cc1 | / | -0.3 | /
C[C@@H]1CCCCO[C@@H](CN(C)Cc2ccc(Cl)c(Cl)c2)[C@@H](C)CN([C@H](C)CO)C(=O)c2cc(NC(=O)Nc3ccc(F)cc3)ccc2O1 | 12.7 | / | 1.6
C[C@H]1CN([C@@H](C)CO)C(=O)Cc2cc(NC(=O)NC3CCCCC3)ccc2O[C@H]1CN(C)C(=O)Nc1cccc2ccccc12 | -9.3 | -2.4 | /
C[C@H]1CN([C@@H](C)CO)C(=O)c2cccc(NC(=O)c3nc4ccccc4s3)c2O[C@@H]1CN(C)C(=O)Nc1cccc2ccccc12 | -75.9 | 1.6 | 13.6
CC(C)CC#Cc1cnc2c(c1)C(=O)N([C@@H](C)CO)C[C@@H](C)[C@@H](CN(C)C(=O)Nc1cc(F)ccc1F)O2 | -57.4 | / | -1.3
CCCCCCC[C@@H](O)CC(=O)CCc1ccc(O)c(OC)c1 | / | -0.5 | /
C[C@@H]1CN([C@@H](C)CO)C(=O)c2cccc(NC(=O)c3nc4ccccc4s3)c2O[C@H]1CN(C)C(=O)Nc1cccc2ccccc12 | -94.2* | 0.2 | /
C[C@H](CO)N1C[C@H](C)[C@H](CN(C)C(=O)Nc2cccc3ccccc23)Oc2ccc(NC(=O)Nc3cccc4ccccc34)cc2CC1=O | -10.3 | -0.2 | 0.4
C[C@@H]1CN([C@H](C)CO)C(=O)c2cccc(NC(=O)c3cnccn3)c2O[C@@H]1CN(C)Cc1ccc(C(=O)O)cc1 | 4.4 | / | 2.9
Cc1noc(C)c1NC(=O)N(C)C[C@@H]1Oc2c(NC(=O)c3nc4ccccc4s3)cccc2C(=O)N([C@@H](C)CO)C[C@@H]1C | 20.3 | -1.5 | -1.0
CCCCC[C@H](O)CC(=O)CCc1ccc(O)c(OC)c1 | / | -2.7 | /
C[C@H](CO)N1C[C@H](C)[C@@H](CN(C)C(=O)Nc2cccc3ccccc23)Oc2ccc(NC(=O)Nc3cccc4ccccc34)cc2CC1=O | -89.2* | -1.1 | 2.9
O=C1CN(Cc2ccc(F)cc2)C[C@@H]2[C@@H](c3ccc(Br)cc3)[C@H](CO)N12 | -87.2* | / | -1.3
CCN1[C@H](C(=O)NCCc2cn(C)cn2)[C@@H](CO)[C@@H]2Cn3c(ccc(-c4ccc(F)cc4)c3=O)[C@@H]21 | / | / | 1.9
CC(=O)N(C)C[C@H]1Oc2cc(-c3cccc(F)c3)ccc2S(=O)(=O)N([C@H](C)CO)C[C@H]1C | -6.4 | -0.9 | 0.0
C[C@@H]1CN([C@@H](C)CO)C(=O)c2c(c3ccccc3n2C)-c2ccccc2CO[C@H]1CN(C)Cc1ccc(F)cc1 | -50.3 | / | -3.0
C[C@@H]1CN([C@@H](C)CO)C(=O)CCCn2nncc2CO[C@@H]1CN(C)Cc1ccc(-c2ccccc2)cc1 | -30.8 | 0.3 | -0.3
C[C@H](CO)N1C[C@H](C)[C@@H](CN(C)Cc2ccccc2)Oc2c(NC(=O)c3ccc(-c4nccs4)cc3)cccc2C1=O | -6.4 | / | -0.5
CN1CCN(C(=O)C[C@H]2C[C@H]3c4cc(NC(=O)C5CCOCC5)ccc4O[C@H]3[C@H](CO)O2)CC1 | 10.1 | 0.0 | -1.4
COc1ccc2c3c([nH]c2c1)[C@H](CO)N(C(=O)CN(C)C)CC31CCN(CC2CCCCC2)CC1 | -89.0* | / | 0.3
C[C@@H]1CCCCO[C@H](CN(C)C(=O)Nc2ccc(C(F)(F)F)cc2)[C@@H](C)CN([C@@H](C)CO)C(=O)c2cc(NC(=O)Nc3ccccc3)ccc2O1 | -84.6* | 0.9 | -0.9
O=C(Nc1ccccc1)N1CCCCN2[C@H](CO)[C@H](c3ccc(C#Cc4ccccc4)cc3)[C@@H]2C1 | -77.5 | / | -0.4
